Data set [1] deals with HeLa. Kind of data set: Cytotoxicity against TdT-deficient human HeLa cells assessed as growth inhibition after 24 to 48 hrs by MTT assay. It is filed as cell-based. The procedure, abridged: (§1)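 MOLT-4 cells were grown in RPMI-1640 and HeLa cells in DMEM, with 10% FCS at 37 °C. Cells were seeded at 10^5 per well, given 24 h to attach, then exposed to compounds (0.1–100 range) for 24 or 48 h. MTT at 1 mg/mL was added for 2 h at 37 °C, formazan was dissolved in DMSO, and absorbance read at 550 nm versus 0.5% DMSO vehicle. IC50 was obtained by regression, in triplicate.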
In general terms: Formazan colour is commonly taken as a measure of viable cells.

Data set [2] relates to MOLT-4. Kind of data set: Cytotoxicity against human MOLT4 cells overexpressing TdT assessed as growth inhibition after 24 to 48 hrs by MTT assay. Format: functional, cell-based. The procedure, abridged: as §1
The target in data set [3] is DNA nucleotidylexotransferase (Homo sapiens, UniProt P04053). Kind of data set: Inhibition of human recombinant TdT using [3H]dNTP as substrate after 10 mins by scintillation counting analysis. The procedure, abridged:
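TdT was from Trevigen. TCA-precipitated radioactivity was counted. ID50 came from dose–response fitting. For kinetics, DNA or dNTP was varied at increasing inhibitor, and Ki was obtained via Cheng–Prusoff for a competitive model.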

Data set [4] concerns MOLT-4. The experiment in a line: Cell cycle arrest in human MOLT4 cells overexpressing TdT assessed as decrease of cells in G2 phase at 30 uM after 24 hrs by propidium iodide staining-based FACS flow cytometric analysis relative to vehicle-treated control. It is filed as functional. Set-up: scale not given: the % may be the effect or the level left. The procedure, abridged:
(§2)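 Cells at 2.5 × 10^5 cells/mL were treated 24 h with compound or vehicle. They were washed in PBS, trypsinized, and stained 30 min at 4 °C in the dark with 0.1% sodium citrate, 0.1% Triton X-100 and propidium iodide. Analysis was by FACScan flow cytometry, giving the percentage of cells in G0/G1, S and G2/M.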

The subject of data set [5] is MOLT-4. Kind of data set: Downregulation of cyclin E protein expression in human MOLT4 cells overexpressing TdT at 30 uM by Western blot analysis. Format: functional, cell-based. The procedure, abridged: (§3)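 1 × 10^6 cells were incubated with or without compound, then lysed in cold buffer (50 mM Tris, 150 mM NaCl, 10 mM EDTA, 1% Triton) with protease inhibitors. Equal protein was run on 8–12% SDS-PAGE and blotted to nitrocellulose. Membranes were probed overnight at 4 °C with antibodies to cyclin E2, cyclin A, p53 or caspase 3, detected by HRP/ECL, and normalized to actin by densitometry.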
For orientation: Immunoblotting shows a protein as a band on a membrane.

In data set [6] the target is T1, DNA polymerase lambda (Homo sapiens) (UniProt Q9UGP5).
T1 sequence (whole entry): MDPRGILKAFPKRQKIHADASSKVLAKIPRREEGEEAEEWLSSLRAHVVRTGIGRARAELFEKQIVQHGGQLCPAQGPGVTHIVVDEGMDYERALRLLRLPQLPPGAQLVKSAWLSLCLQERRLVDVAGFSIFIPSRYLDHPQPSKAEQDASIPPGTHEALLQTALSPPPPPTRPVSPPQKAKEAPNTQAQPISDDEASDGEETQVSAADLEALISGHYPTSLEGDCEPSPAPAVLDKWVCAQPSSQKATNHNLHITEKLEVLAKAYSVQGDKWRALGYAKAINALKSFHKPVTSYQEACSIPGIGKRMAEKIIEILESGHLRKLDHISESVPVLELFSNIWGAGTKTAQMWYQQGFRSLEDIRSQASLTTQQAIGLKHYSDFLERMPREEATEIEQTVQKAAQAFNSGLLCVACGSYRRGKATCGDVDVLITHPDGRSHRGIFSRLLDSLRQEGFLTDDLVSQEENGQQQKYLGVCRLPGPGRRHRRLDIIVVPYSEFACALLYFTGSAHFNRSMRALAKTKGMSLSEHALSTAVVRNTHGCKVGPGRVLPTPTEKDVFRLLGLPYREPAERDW
Kind of data set: Inhibition of human recombinant full length DNA polymerase lambda using [3H]dTTP as substrate and 10 poly(dA)/oligo(dT) as template-primer after 15 mins by scintillation counting analysis. The procedure, abridged: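 Recombinant full-length human pol λ at 50 nM was assayed with 0.2 μM poly(dA)/oligo(dT)10:1 (3′-OH ends) and 5 μM [3H]dTTP (5 Ci/mmol). Incubation was 15 min at 37 °C. TCA precipitates were scintillation counted.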

The test system of data set [7] is HeLa. Kind of data set: Downregulation of cyclin E protein expression in TdT-deficient human HeLa cells at 30 uM by Western blot analysis. It is filed as ADME, cell-based. The procedure, abridged: as §3
Data set [8] has as its system HeLa. The experiment in a line: Cell cycle arrest in TdT-deficient human HeLa cells assessed as accumulation at G1 phase at 30 uM after 24 hrs by propidium iodide staining-based FACS flow cytometric analysis relative to vehicle-treated control. It is filed as ADME. An outline of the steps: as §2
Data set [9] relates to HeLa. Kind of data set: Cell cycle arrest in TdT-deficient human HeLa cells assessed as decrease of cells in G2 phase at 30 uM after 24 hrs by propidium iodide staining-based FACS flow cytometric analysis relative to vehicle-treated control. It is filed as ADME. Also noted: scale not given: the % may be the effect or the level left. The procedure, abridged: as §2
In general terms: Flow cytometry measures light scatter and fluorescence of single cells or particles in a stream.

The subject of data set [10] is MOLT-4. Kind of data set: Cell cycle arrest in human MOLT4 cells overexpressing TdT assessed as accumulation at G1 phase at 30 uM after 24 hrs by propidium iodide staining-based FACS flow cytometric analysis relative to vehicle-treated control. It is filed as functional. An outline of the steps:
as §2

Data set [11] addresses DNA polymerase beta (Homo sapiens, UniProt P06746). Kind of data set: Inhibition of human recombinant DNA polymerase beta.
The target of data set [12] is T1, DNA polymerase lambda (Homo sapiens). The experiment in a line: Inhibition of human recombinant full length DNA polymerase lambda TdT-like activity using [3H]dNTP as substrate after 10 mins by scintillation counting analysis. The procedure, abridged: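 Full-length recombinant human pol λ (>90% pure) was tested for template-independent activity. Acid-insoluble radioactivity was counted, and ID50 came from dose–response fitting.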

Structures are written as SMILES. Active and inactive are the calls of the source. No cut-off for these calls is given here.

We go through one compound from ChEMBL document CHEMBL2440062, “New nucleotide-competitive non-nucleoside inhibitors of terminal deoxynucleotidyl transferase: discovery, characterization, and crystal structure in complex with the target” (J Med Chem, 2013).

Usually IC50 stands for the point on the concentration scale where inhibition reaches its midpoint.

Sequence of DNA nucleotidylexotransferase (P04053 whole entry): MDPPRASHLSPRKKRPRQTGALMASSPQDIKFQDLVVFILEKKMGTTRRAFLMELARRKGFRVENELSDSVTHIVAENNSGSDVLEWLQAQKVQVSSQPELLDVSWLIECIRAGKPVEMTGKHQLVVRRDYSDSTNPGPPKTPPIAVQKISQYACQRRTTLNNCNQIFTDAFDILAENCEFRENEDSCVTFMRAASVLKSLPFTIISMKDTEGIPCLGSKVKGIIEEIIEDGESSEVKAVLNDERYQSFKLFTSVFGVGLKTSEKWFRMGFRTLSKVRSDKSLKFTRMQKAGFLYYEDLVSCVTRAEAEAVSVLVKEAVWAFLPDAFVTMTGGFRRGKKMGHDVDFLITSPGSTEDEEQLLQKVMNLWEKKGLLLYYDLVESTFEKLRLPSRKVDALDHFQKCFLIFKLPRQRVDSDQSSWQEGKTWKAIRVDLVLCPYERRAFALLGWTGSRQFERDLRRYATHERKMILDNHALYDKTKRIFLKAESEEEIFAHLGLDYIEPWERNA

Regarding `CCCCn1cc(/C=C/C(=O)CC(=O)C(=O)O)c2ccccc21`, the figures for the IC50 in data set [1], in data set [2] and in data set [11] were 30 µM, 30 µM and greater than 40 µM, respectively. Further, the ID50 in data set [3] was 26 µM; in data set [6], greater than 40 µM; in data set [12] it was greater than 40 µM. Besides, the Activity in data set [4] is listed as 10%; in [7], “Toxic”; in [8], 20%; in [9], 10%; in data set [10] it was 20%. Besides, the outcome in data set [5] was Active.
